From ChEMBL document CHEMBL1121557, “Chemistry, pharmacology, and structure-activity relationships with a new type of imidazolines exerting a specific bradycardic action at a cardiac site” (J Med Chem, 1980)
Converted amounts (≈) assume the structure as drawn.

Experiments:
[1] = Partition coefficient (logD7.4); settings: octanol/water, pH 7.4
Rattus norvegicus [2] = experiment: Dose required to decrease heart rate after iv injection to spinal rats; assay type: functional
Outline: (§1)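 Male Chbb:THOM rats, 200–250 g, under pentobarbital sodium 50 mg/kg ip, atropine sulfate 1 mg/kg sc, trachea cannulated. Medulla cut at C1, brain destroyed, artificially ventilated. Jugular iv injections given cumulatively, dose doubled every 2 min, 3 doses per animal, top cumulative dose 10 mg/kg. ECG-triggered tachograph heart rate. D150 (dose lowering rate 150 beats/min) read graphically from log dose–response curves; n = 6 rats.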

Rattus norvegicus [3] = organism: Rattus norvegicus; experiment: Evaluated for decreased heart rate in spinal rats, relative activity was determined; assay type: functional; outline: as §1
[4] = Dissociation constant (pKa); assay type: physicochemical
Cavia porcellus [5] = organism: Cavia porcellus; experiment: Evaluated for decrease in spontaneous frequency of atrial rate in isolated guinea pig atria; assay type: functional; settings: Cardiac atrium
Outline: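 Atria dissected from guinea pigs of various breeds (300–500 g, either sex) and suspended in modified Tyrode's solution gassed with 98% O2/2% CO2, resting tension 1 g. Spontaneously beating atria at 37 °C, equilibrated at least 30 min until rate stable within 5 beats/min. Drug added cumulatively, concentration doubled every 10 min. EC30 = concentration reducing predrug rate by 30%, read from curves.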

[6] = EC30 ratio of contractility to atrial rate in isolated guinea pig atria; assay type: functional, Cardiac atrium
Outline: (§2)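 Ratios of EC30 values from isolated guinea pig atria. Atrial rate was measured in spontaneously beating atria at 37 °C after at least 30 min of equilibration, until rate varied by no more than 5 beats/min. Contractility was measured in left atria driven at 2.5 Hz, 30 °C. Maximal driving frequency was found by stepwise pacing. Compound was added cumulatively, concentration doubled every 10 min.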

[7] = EC30 ratio of maximal driving frequency to atrial rate in isolated guinea pig atria; assay type: functional, Cardiac atrium; outline: as §2
Cavia porcellus [8] = organism: Cavia porcellus; experiment: Evaluated for decrease in contractility in isolated guinea pig atria; assay type: functional
Outline: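 Electrically driven left guinea pig atria (300–500 g, either sex) in modified Tyrode's gassed 98% O2/2% CO2, 30 °C, 1 g resting tension. Stimulation 3 ms rectangular pulses at 1.5× threshold, 2.5 Hz, after 20 min equilibration. Isometric force in grams. Concentrations added cumulatively, doubled every 10 min, one atrium per experiment. EC30 (30% fall from predrug value) read from curves.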

Cavia porcellus [9] = organism: Cavia porcellus; experiment: Evaluated for decrease in maximal driving frequency in isolated guinea pig atria; assay type: functional
Outline: (§3)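 Guinea pig left atria in modified Tyrode's gassed 98% O2/2% CO2, 1 g resting tension, driven with 1 ms pulses at 3× threshold. Runs separated by 5 min at 0.5 Hz. Control is the mean of 3 predrug runs; the value is the mean of runs at 5 and 10 min after each cumulative addition, concentration doubled every 10 min. EC30 read from curves.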

[10] = Ratio of contractility to atrial rate in isolated guinea pig atria; assay type: functional, Cardiac atrium; outline: as §2
Cavia porcellus [11] = organism: Cavia porcellus; experiment: Evaluated for increase in maximal driving frequency in isolated guinea pig atria; assay type: functional; outline: as §3

Structure (SMILES) | logD [1] | D150 (Rattus norvegicus [2]) | Relative activity (Rattus norvegicus [3]) | pKa [4] | EC30 (Cavia porcellus [5]) | Ratio [6] | Ratio [7] | EC30 (Cavia porcellus [8]) | EC30 (Cavia porcellus [9]) | Ratio [10] | EC30 (Cavia porcellus [11])
Brc1ccccc1N(CC1CC1)C1=NCCN1 | -1.3 | 4.4 mg/kg | 0.14 | 11.2 | – | – | – | – | – | – | –
Cc1cccc(Cl)c1N(CC1CC1)C1=NCCN1 | -0.99 | 1.85 mg/kg | 0.34 | 11.3 | – | – | – | – | – | – | –
CC(C)N(C1=NCCN1)c1c(Br)cccc1Br | -0.82 | 2.3 mg/kg | 0.27 | 11.2 | – | – | – | – | – | – | –
CC(C)CN(C1=NCCN1)c1c(Br)cccc1Br | -0.64 | 1.35 mg/kg | 0.46 | 11 | – | – | – | – | – | – | –
Brc1cccc(Br)c1N(CC1CC1)C1=NCCCN1 | -1.03 | 1.1 mg/kg | 0.56 | 12.4 | – | – | – | – | – | – | –
Brc1cccc(Br)c1N(CC1CCC1)C1=NCCN1 | -0.06 | 1.2 mg/kg | 0.52 | 10.9 | – | – | – | – | – | – | –
Brc1cccc(Br)c1N(CC1CC1)C1=NCCN1 | -1.12 | 0.62 mg/kg | 1 | 10.9 | 0.65 µg/mL (≈ 1.74 µM) | 146 | 18 | 95 µg/mL (≈ 255 µM) | 12 µg/mL (≈ 32.2 µM) | – | –
Brc1ccc(N(CC2CC2)C2=NCCN2)cc1Br | – | >>10 mg kg-1 | <<0.062 | – | – | – | – | – | – | – | –
CCCCN(C1=NCCN1)c1c(Br)cccc1Br | -2.5 | 1.35 mg/kg | 0.46 | 11 | – | – | – | – | – | – | –
C=CCN(C1=NCCN1)c1c(Br)cccc1Br | -0.75 | 1.5 mg/kg | 0.41 | 10.7 | – | – | – | – | – | – | –
Brc1cccc(Br)c1N(Cc1ccccc1)C1=NCCN1 | -0.05 | 2.5 mg/kg | 0.25 | 10.4 | – | – | – | – | – | – | –
Brc1cccc(N(CC2CC2)C2=NCCN2)c1Br | -0.41 | 7.5 mg/kg | 0.083 | 11.1 | – | – | – | – | – | – | –
CCCN(C1=NCCN1)c1c(Br)cccc1Br | -0.55 | 0.65 mg/kg | 0.95 | 11 | – | – | – | – | – | – | –
Fc1cccc(Br)c1N(CC1CC1)C1=NCCN1 | -1.03 | 1.5 mg/kg | 0.41 | 10.7 | – | – | – | – | – | – | –
CCCCCN(C1=NCCN1)c1c(Br)cccc1Br | 0.32 | 1.6 mg/kg | 0.39 | 11 | – | – | – | – | – | – | –
C=C(C)CCN(C1=NCCN1)c1c(Br)cccc1Br | 0.02 | 1.03 mg/kg | 0.6 | 10.9 | – | – | – | – | – | – | –
CN(C1=NCCN1)c1c(Br)cccc1Br | – | 1.4 mg/kg | – | 10.7 | – | – | – | – | – | – | –
Brc1cccc(Br)c1N(Cc1ccco1)C1=NCCN1 | -0.52 | 2.8 mg/kg | 0.22 | 10.5 | – | – | – | – | – | – | –
C/C=C/CN(C1=NCCN1)c1c(Br)cccc1Br | -0.49 | 0.7 mg/kg | 0.88 | 11 | – | – | – | – | – | – | –
C#CCN(C1=NCCN1)c1c(Br)cccc1Br | -0.18 | 1.25 mg/kg | 0.5 | 10.1 | – | – | – | – | – | – | –
Fc1cccc(Cl)c1N(CC1CC1)C1=NCCN1 | -0.98 | 0.74 mg/kg | 0.84 | 10.8 | – | – | – | – | – | – | –

Structure (SMILES) | logD [1] | D150 (Rattus norvegicus [2]) | Relative activity (Rattus norvegicus [3]) | pKa [4] | EC30 (Cavia porcellus [5]) | Ratio [6] | Ratio [7] | EC30 (Cavia porcellus [8]) | EC30 (Cavia porcellus [9]) | Ratio [10] | EC30 (Cavia porcellus [11])
CC(C)CCN(C1=NCCN1)c1c(Br)cccc1Br | 0.16 | 1.3 mg/kg | 0.48 | 10.9 | – | – | – | – | – | – | –
Brc1cccc(Br)c1N(C1=NCCN1)C1CCCCC1 | 0.14 | 2.6 mg/kg | 0.24 | 11.3 | – | – | – | – | – | – | –
CC(C)=CCN(C1=NCCN1)c1c(Br)cccc1Br | -0.14 | 3.5 mg/kg | 0.18 | 10.8 | – | – | – | – | – | – | –
CCN(C1=NCCN1)c1c(Br)cccc1Br | -1.01 | 0.75 mg/kg | 0.83 | 11.1 | – | – | – | – | – | – | –
Brc1ccc(N(CC2CC2)C2=NCCN2)c(Br)c1 | -0.31 | 10 mg/kg | 0.062 | 11.2 | – | – | – | – | – | – | –
Brc1cccc(Br)c1N(CC1CCCC1)C1=NCCN1 | 0.32 | 1.3 mg/kg | 0.48 | 10.9 | – | – | – | – | – | – | –
Brc1cccc(Br)c1N(Cc1cccs1)C1=NCCN1 | -0.1 | 1.9 mg/kg | 0.33 | 10.5 | – | – | – | – | – | – | –
Fc1cccc(F)c1N(CC1CC1)C1=NCCN1 | -1.41 | 4.8 mg/kg | 0.13 | 10.3 | – | – | – | – | – | – | –
Brc1ccc(Br)c(N(CC2CC2)C2=NCCN2)c1 | -0.52 | 5 mg/kg | 0.12 | 11 | – | – | – | – | – | – | –
N=C(N)N(CC1CC1)c1c(Br)cccc1Br | -0.63 | >10 mg/kg | <0.062 | 11.9 | – | – | – | – | – | – | –
Brc1cccc(Br)c1N(CC1CCCCC1)C1=NCCN1 | 0.27 | 6.5 mg/kg | 0.095 | 11.2 | – | – | – | – | – | – | –
Fc1cccc(C(F)(F)F)c1N(CC1CC1)C1=NCCN1 | -0.95 | 1.8 mg/kg | 0.34 | 10.7 | – | – | – | – | – | – | –
C=C(C)CN(C1=NCCN1)c1c(Br)cccc1Br | -0.66 | 2.1 mg/kg | 0.3 | 10.7 | – | – | – | – | – | – | –
Brc1cccc(Br)c1N(C1=NCCN1)C1CCCC1 | -0.29 | 1 mg/kg | 0.62 | 11.2 | – | – | – | – | – | – | –
C=CCCN(C1=NCCN1)c1c(Br)cccc1Br | -0.63 | 1 mg/kg | 0.62 | 11.2 | – | – | – | – | – | – | –
Clc1cccc(Br)c1N(CC1CC1)C1=NCCN1 | -0.79 | 0.42 mg/kg | 1.48 | 10.8 | – | – | – | – | – | – | –
Clc1cccc(Cl)c1N(CC1CC1)C1=NCCN1 | -0.92 | 0.65 mg/kg | 0.95 | 10.9 | – | – | – | – | – | – | –
COc1ccc(CCN(C)CCCC(C#N)(c2ccc(OC)c(OC)c2)C(C)C)cc1OC (stereo not given) | – | – | – | – | 0.2 µg/mL (≈ 0.44 µM) | – | – | 0.24 µg/mL (≈ 0.528 µM) | 6.5 µg/mL (≈ 14.3 µM) | 1.2 | –
C=CCN(C1=NCCN1)c1c(Cl)cccc1Cl [ALINIDINE] | -1.66 | 2.5 mg/kg | 0.25 | 10.4 | – | – | – | – | – | – | –
C[N+](C)(C)CCOC(N)=O.[Cl-] [CARBACHOL] | – | – | – | – | 0.029 µg/mL | – | – | 0.0065 µg/mL | – | 0.22 | 0.09 µg/mL
C=C[C@H]1CN2CC[C@H]1C[C@@H]2[C@@H](O)c1ccnc2ccc(OC)cc12 [QUINIDINE] | – | – | – | – | 7.2 µg/mL (≈ 22.2 µM) | 8.6 | 0.9 | 62 µg/mL (≈ 191 µM) | 6.5 µg/mL (≈ 20 µM) | – | –
